In ChEMBL document CHEMBL1153408, “Molecular modeling studies and in vitro bioactivity evaluation of a set of novel 5-nitro-heterocyclic derivatives as anti-T. cruzi agents” (2009):

Legend:
Assay type in all cases: functional
[1] = system: Trypanosoma cruzi; experiment: Antitrypanosomal activity against Trypanosoma cruzi Y epimastigotes assessed as parasite growth at 10 ug/ml after 24 hrs
In short: (§1)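 Y strain epimastigotes grown in LIT medium (pH 7.2, 10% FBS, 2% hemoglobin). Compounds dissolved in DMSO and diluted into LIT. Parasites added at an initial 10^6/mL and incubated at 28 °C for 24 h. Cells counted in a Neubauer chamber at 0 h and 24 h, in triplicate. Growth % = (L24 − L0) × 100/L0.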

[2] = system: Trypanosoma cruzi; experiment: Antitrypanosomal activity against Trypanosoma cruzi Y epimastigotes assessed as parasite growth at 20 ug/ml after 24 hrs; in short: as §1
[3] = system: Trypanosoma cruzi; experiment: Antitrypanosomal activity against Trypanosoma cruzi Y epimastigotes assessed as parasite growth at 1 ug/ml after 24 hrs; in short: as §1

`O=C(Cn1ccnc1[N+](=O)[O-])NCc1ccccc1` [BENZNIDAZOLE] was tested, and the Activity [1] was 30% and the “Parasite growth over 24 h” value [2] was 3%.

With `NS(=O)(=O)c1ccc(C(=O)N/N=C/c2ccc([N+](=O)[O-])s2)cc1` the Parasite growth [3] was 16%, the Activity [1] was 18.2% and the “Parasite growth over 24 h” value [2] was 19%.

With `O=C(N/N=C/c1ccc([N+](=O)[O-])o1)c1ccc(Cl)cc1` the Parasite growth [3] was 0%, the Activity [1] was 0% and the “Parasite growth over 24 h” value [2] was 0%.

`O=C(N/N=C/c1ccc([N+](=O)[O-])s1)c1ccc(Cl)cc1` was tested, and the Parasite growth [3] was 4%, the Activity [1] was 0% and the “Parasite growth over 24 h” value [2] was 0%.

With `COc1ccc(C(=O)N/N=C/c2ccc([N+](=O)[O-])s2)cc1` the Parasite growth [3] was 100%, the Activity [1] was 0% and the “Parasite growth over 24 h” value [2] was 0%.

For `CN(C)c1ccc(C(=O)N/N=C/c2ccc([N+](=O)[O-])s2)cc1`, the Parasite growth [3] was 10%, the Activity [1] was 43.6% and the “Parasite growth over 24 h” value [2] was 0%.

Compound `N#Cc1ccc(C(=O)N/N=C/c2ccc([N+](=O)[O-])s2)cc1` has an Activity [1] of 0%.

`O=C(N/N=C/c1ccc([N+](=O)[O-])s1)c1ccc(O)cc1` showed an Activity [1] of 56.6%.

For `O=C(N/N=C/c1ccc([N+](=O)[O-])s1)c1ccc(C(F)(F)F)cc1`, the Parasite growth [3] was 28.4%, the Activity [1] was 0% and the “Parasite growth over 24 h” value [2] was 0%.

`O=C(N/N=C/c1ccc([N+](=O)[O-])s1)c1ccccc1` was tested, and the Parasite growth [3] was 13%, the Activity [1] was 57.3% and the “Parasite growth over 24 h” value [2] was 0%.

With `O=C(N/N=C/c1ccc([N+](=O)[O-])o1)c1ccccc1` the Parasite growth [3] was 0%, the Activity [1] was 0% and the “Parasite growth over 24 h” value [2] was 0%.
